Tests used:
[1] = target: Cannabinoid receptor 1 (Rattus norvegicus, UniProt P20272); assay: Displacement of [3H]CP-55940 from CB1 receptor in rat brain synaptosomal membrane; assay type: cell membranes
Procedure, shortened: (§1)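 Rat forebrain synaptosomal membranes prepared from frozen brains serve as CB1 source. Binding is competition against tritiated CP-55,940, run in 96-well filter format, and IC50 values are taken from displacement. Filters are washed in buffer containing 0.5% BSA and counted by scintillation. Ki is the mean of three independent experiments, each run in duplicate.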

[2] = target: Cannabinoid receptor 2 (Mus musculus, UniProt P47936); assay: Displacement of [3H]CP-55940 from CB2 receptor in mouse spleen membrane; assay type: cell membranes
Chain of Cannabinoid receptor 2 (P47936 whole entry): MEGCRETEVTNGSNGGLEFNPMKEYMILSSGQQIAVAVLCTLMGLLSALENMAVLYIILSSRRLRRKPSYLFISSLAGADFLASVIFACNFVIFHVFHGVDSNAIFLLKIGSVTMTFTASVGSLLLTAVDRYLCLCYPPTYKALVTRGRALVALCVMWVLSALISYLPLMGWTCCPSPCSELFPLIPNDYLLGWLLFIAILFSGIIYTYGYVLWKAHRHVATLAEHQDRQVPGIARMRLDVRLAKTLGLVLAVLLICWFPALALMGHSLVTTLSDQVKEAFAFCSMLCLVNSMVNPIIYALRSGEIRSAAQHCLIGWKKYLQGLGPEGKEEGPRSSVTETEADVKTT
Procedure, shortened: as §1, with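 “CB2 sites are measured with” for “Rat forebrain synaptosomal”, “mouse spleen.” for “brains serve as CB1 source.”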

[3] = Selectivity for mouse CB2 receptor over rat CB1 receptor

Chain of Cannabinoid receptor 1 (P20272 whole entry): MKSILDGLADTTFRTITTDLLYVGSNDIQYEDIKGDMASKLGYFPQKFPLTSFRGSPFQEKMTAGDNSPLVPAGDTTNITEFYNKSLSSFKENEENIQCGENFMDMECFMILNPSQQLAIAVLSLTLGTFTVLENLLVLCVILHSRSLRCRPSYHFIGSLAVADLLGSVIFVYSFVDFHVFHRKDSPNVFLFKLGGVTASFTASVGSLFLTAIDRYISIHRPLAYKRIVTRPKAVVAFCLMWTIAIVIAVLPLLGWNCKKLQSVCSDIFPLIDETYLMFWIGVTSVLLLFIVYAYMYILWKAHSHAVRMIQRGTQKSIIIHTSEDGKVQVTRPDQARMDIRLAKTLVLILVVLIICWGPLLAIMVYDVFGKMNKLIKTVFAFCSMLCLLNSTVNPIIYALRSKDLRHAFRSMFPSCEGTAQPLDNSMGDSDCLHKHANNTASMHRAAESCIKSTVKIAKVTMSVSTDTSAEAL

Structure (SMILES) | Ki [1] [nM] | Ki [2] [nM] | Selectivity ratio [3]
CCCCCCCC1(c2cc(O)c3c(c2)OC(C)(C)[C@@H]2CC=C(C)C[C@@H]32)CC1 (relative stereo) | 0.48 | 4.2 | –
CCCCCCCC1(c2cc(O)c3c(c2)OC(C)(C)[C@@H]2CC=C(C)C[C@@H]32)CCCCC1 | 13.6 | 143 | –
CCCCCCC1(c2cc(O)c3c(c2)OC(C)(C)[C@@H]2CC=C(C)C[C@@H]32)CCCCC1 | 18.4 | 23.5 | –
CCCC/C=C\C1(c2cc(O)c3c(c2)OC(C)(C)[C@@H]2CC=C(C)C[C@@H]32)CCCCC1 | 3.9 | 4.9 | –
CCCCCCCC1(c2cc(O)c3c(c2)OC(C)(C)[C@@H]2CC=C(C)C[C@@H]32)CCC1 | 2.7 | 52.3 | 20
CCCC/C=C\C1(c2cc(O)c3c(c2)OC(C)(C)[C@@H]2CC=C(C)C[C@@H]32)CCCC1 (relative stereo) | 0.72 | 1.8 | –
CCCCCCCc1cc(O)c2c(c1)OC(C)(C)[C@@H]1CC=C(C)C[C@@H]21 | 8.8 | 20.8 | –
CCCCCCCC1(c2cc(O)c3c(c2)OC(C)(C)[C@@H]2CC=C(C)C[C@@H]32)CCCC1 | 9.9 | 45.5 | –
CCCC/C=C\C1(c2cc(O)c3c(c2)OC(C)(C)[C@@H]2CC=C(C)C[C@@H]32)CC1 | 1.5 | 1.7 | –
CCCC/C=C\C1(c2cc(O)c3c(c2)OC(C)(C)[C@@H]2CC=C(C)C[C@@H]32)CCC1 | 0.93 | 1.2 | –
CCCCCCC1(c2cc(O)c3c(c2)OC(C)(C)[C@@H]2CC=C(C)C[C@@H]32)CCC1 | 1.5 | 11.5 | 8
